Reference: ChEMBL document CHEMBL4229376, “Optimization of the pharmacokinetic properties of potent anti-trypanosomal triazine derivatives” (Eur J Med Chem, 2018)
Active and inactive are the calls of the source. The rule behind the calls is not given here.

Experiments:
[1] = Protein binding in mouse plasma assessed as drug recovery at 2 uM after 6 hrs by equilibrium dialysis and LC-MS analysis; type: ADME, cell-free; conditions: read-out: Drug recovery
[2] = Drug uptake in Swiss mouse blood at 50 mg/kg, po administered as single dose after 0.25 hrs by UPLC/MS/ESI analysis; type: ADME, organism-based; conditions: whole blood, read-out: Drug uptake
Method in brief: (§1)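 Mice were given the compound orally as a single dose of either 25 or 50 mg/kg, one group per dose. Plasma concentrations were followed over time up to 24 h, and the pharmacokinetic parameters were derived from the concentration-time profile.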

[3] = AUC (0 to >4 hrs) in Swiss mouse infected with Trypanosoma brucei brucei Squib 427 at 25 mg/kg, po administered as single dose by UPLC/MS/ESI analysis; type: ADME, organism-based; conditions: in vivo
[4] = Drug level in Swiss mouse blood infected with Trypanosoma brucei brucei Squib 427 at 25 mg/kg, po bid for 5 days measured after 4 hrs after last dose by UPLC/MS/ESI analysis; type: ADME, organism-based; conditions: whole blood, read-out: Drug uptake
[5] = Drug level in Swiss mouse blood infected with Trypanosoma brucei brucei Squib 427 at 25 mg/kg, po bid for 5 days measured after 0.5 hrs after last dose by UPLC/MS/ESI analysis; type: ADME, organism-based; conditions: whole blood, read-out: Drug uptake
[6] = Drug level in Swiss mouse blood infected with Trypanosoma brucei brucei Squib 427 at 25 mg/kg, po bid for 5 days measured after 2 hrs after last dose by UPLC/MS/ESI analysis; type: ADME, organism-based; conditions: whole blood, read-out: Drug uptake
[7] = Drug metabolism in mouse liver microsomes assessed as CYP450 mediated compound […] by measuring parent compound remaining at 5 uM after 15 mins in presence of NADPH by UPLC/MS/ESI analysis; type: ADME; conditions: read-out: Stability
[8] = system: Trypanosoma brucei brucei; test: Antitrypanosomal activity against Trypanosoma brucei brucei Squib 427 infected in Swiss mouse assessed as mean survival days at 25 mg/kg, po bid for 5 days; type: functional
Method in brief: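 Acute mouse infection model with T. b. brucei. Dosing ran for 5 days after infection, orally or intraperitoneally, once or twice daily. Groups were 3 mice each, with vehicle-treated infected controls. The read-out was mean survival time in days, plus the number of survivors on day 14 post-infection.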

[9] = Drug metabolism in human liver microsomes assessed as UGT mediated compound […] by measuring parent compound remaining at 5 uM after 60 mins in presence of UDPGA by UPLC/MS/ESI analysis; type: ADME; conditions: read-out: Stability
[10] = Drug metabolism in human liver microsomes assessed as CYP450 mediated compound […] by measuring parent compound remaining at 5 uM after 60 mins in presence of NADPH by UPLC/MS/ESI analysis; type: ADME; conditions: read-out: Stability
[11] = Drug level in Swiss mouse blood infected with Trypanosoma brucei brucei Squib 427 at 50 mg/kg, po bid for 5 days measured after 2 hrs after last dose by UPLC/MS/ESI analysis; type: ADME, organism-based; conditions: whole blood, read-out: Drug uptake
Plasmodium falciparum = test: Antiplasmodial activity against chloroquine-resistant Plasmodium falciparum K1 infected in human erythrocytes after 72 hrs by Malstat reagent-based spectrophotometric analysis; type: functional, organism-based; conditions: K1, 72 h
[12] = Drug metabolism in mouse liver microsomes assessed as UGT mediated compound […] by measuring parent compound remaining at 5 uM after 15 mins in presence of UDPGA by UPLC/MS/ESI analysis; type: ADME; conditions: 0.25 h
Method in brief: (§2)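 Metabolic stability was run with mouse liver microsomal fraction (S9) and read as percent parent compound remaining over incubation time. Diclofenac served as the reference compound.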

Mus musculus [13] = test: Apparent volume of distribution in Swiss mouse infected with Trypanosoma brucei brucei Squib 427 at 25 mg/kg, po administered as single dose after 24 hrs by UPLC/MS/ESI analysis; type: ADME, organism-based; conditions: in vivo
[14] = Drug level in Swiss mouse blood infected with Trypanosoma brucei brucei Squib 427 at 50 mg/kg, po bid for 5 days measured after 0.5 hrs after last dose by UPLC/MS/ESI analysis; type: ADME, organism-based; conditions: whole blood, read-out: Drug uptake
[15] = system: Trypanosoma brucei brucei; test: Antitrypanosomal activity against suramin-sensitive Trypanosoma brucei brucei Squib 427 after 72 hrs by resazurin dye-based fluorimetric analysis; type: functional, organism-based; conditions: Squib 427, 72 h
[16] = AUC (0 to >4 hrs) in Swiss mouse infected with Trypanosoma brucei brucei Squib 427 at 50 mg/kg, po bid for 5 days by UPLC/MS/ESI analysis; type: ADME, organism-based; conditions: in vivo
[17] = Drug uptake in Swiss mouse blood at 25 mg/kg, po administered as single dose after 1 hr by UPLC/MS/ESI analysis; type: ADME, organism-based; conditions: whole blood, read-out: Drug uptake; method in brief: as §1
Peritoneal macrophage = test: Cytotoxicity against mouse primary peritoneal macrophages after 72 hrs by resazurin dye-based fluorimetric analysis; type: cell-based
[18] = Ratio of Cmax in Swiss mouse at 50 mg/kg, po administered as single dose after 24 hrs by LC-MS analysis to IC50 for antitrypanosomal activity against suramin-sensitive Trypanosoma brucei brucei Squib 427 after 72 hrs by resazurin dye-based fluorimetric analysis; type: ADME, organism-based; conditions: in vivo
[19] = Drug metabolism in human liver microsomes assessed as UGT mediated compound […] by measuring parent compound remaining at 5 uM after 15 mins in presence of UDPGA by UPLC/MS/ESI analysis; type: ADME; conditions: read-out: Stability
Trypanosoma cruzi = test: Antitrypanosomal activity against nifurtimox-sensitive Trypanosoma cruzi Tulahuen CL2 infected in human MRC5 SV2 cells assessed as reduction in parasite burden after 168 hrs by CPRG and Nonidet based spectrophotometric analysis; type: functional, organism-based; conditions: Tulahuen CL2, MRC-5 SV2, 168 h
[20] = Cytotoxicity against human MRC5 SV2 cells after 72 hrs by resazurin dye-based fluorimetric analysis; type: cell-based; conditions: MRC-5 SV2, 72 h
[21] = Half life in Swiss mouse infected with Trypanosoma brucei brucei Squib 427 at 25 mg/kg, po administered as single dose after 24 hrs by UPLC/MS/ESI analysis; type: ADME, organism-based; conditions: in vivo
[22] = Drug uptake in Swiss mouse blood at 50 mg/kg, po administered as single dose after 24 hrs by UPLC/MS/ESI analysis; type: ADME, organism-based; conditions: whole blood, read-out: Drug uptake; method in brief: as §1
[23] = Cmax in Swiss mouse infected with Trypanosoma brucei brucei Squib 427 at 50 mg/kg, po bid for 5 days after 24 hrs by UPLC/MS/ESI analysis; type: ADME, organism-based; design: dose 50 mg/kg, route oral; conditions: in vivo
[24] = Drug metabolism in mouse liver microsomes assessed as UGT mediated compound […] by measuring parent compound remaining at 5 uM after 30 mins in presence of UDPGA by UPLC/MS/ESI analysis; type: ADME; conditions: 0.5 h; method in brief: as §2
[25] = Clearance in Swiss mouse infected with Trypanosoma brucei brucei Squib 427 at 50 mg/kg, po bid for 5 days after 24 hrs by UPLC/MS/ESI analysis; type: ADME, organism-based; conditions: in vivo
[26] = Drug metabolism in human plasma assessed as parent compound remaining after 60 mins by UPLC/MS/ESI analysis; type: ADME, cell-free; conditions: read-out: Stability
Mus musculus [27] = test: Apparent volume of distribution in Swiss mouse at 25 mg/kg, po administered as single dose after 24 hrs by UPLC/MS/ESI analysis; type: ADME, organism-based; conditions: in vivo
Method in brief: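 Mice in groups received one oral dose of 25 or 50 mg/kg. Plasma concentrations were followed over time up to 24 h, and PK parameters including T1/2 were derived from the concentration–time profile.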

[28] = system: Trypanosoma brucei brucei; test: Antitrypanosomal activity against Trypanosoma brucei brucei Squib 427 infected in Swiss mouse assessed as mouse survival at 50 mg/kg, po bid for 5 days and measured on day 14 post infection; type: functional, organism-based
Method in brief: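 Acute T. b. brucei mouse infection model. Dosing was PO or IP at 10–50 mg/kg, once (SID) or twice (BID) daily for 5 days after infection, with 3 mice per group. […] Read-outs were mean survival time and survivors on day 14 post infection.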

Nc1nc(Nc2ccc(F)cc2)nc(Oc2ccc(F)cc2)n1
recovery at 6 h, 2 µM [1]: 90.2%
concentration at 0.25 h [2]: 1320 ng/mL
AUC at 4 h [3]: 4710 ng·h/mL
concentration at 4 h [4]: 204 ng/mL
concentration at 0.5 h [5]: 2090 ng/mL
concentration at 2 h [6]: 1100 ng/mL
remaining at 0.25 h, 5 µM [7]: 76%
MST [8]: 6 days
remaining at 1 h, 5 µM [9]: 96%
remaining at 1 h, 5 µM [10]: 65%
concentration at 2 h [11]: 2840 ng/mL
IC50 (Plasmodium falciparum): > 64 µM
Stability [12]: 97%
Vz (Mus musculus [13]): 13 L
concentration at 0.5 h [14]: 2870 ng/mL
IC50 [15]: 0.6 µM
AUC [16]: 9350 ng·h/mL
concentration at 1 h [17]: 1180 ng/mL
IC50 (Peritoneal macrophage): > 64 µM
Ratio [18]: 10
remaining at 0.25 h, 5 µM [19]: 107%
IC50 (Trypanosoma cruzi): > 64 µM
IC50 [20]: > 64 µM
half-life [21]: 51 min
concentration at 24 h [22]: 150 ng/mL
Cmax [23]: 3830 ng/mL
Stability [24]: 103%
CL/F [25]: 89.9 mL/min
remaining at 1 h [26]: 88%
Vz (Mus musculus [27]): 26.7 L
Activity [28]: inactive
